Experiments:
[1] = folding enthalpy; higher = less favourable; fluorescence melt of hairpins on a sequencing array, two-state fit; details: sodium 0.088 M
Summary of the method: (§1)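 Folding enthalpy and melting temperature were estimated with bootstrapped two-state fits and combined across four replicates by inverse-variance weighting, with fitted temperatures raised by 9.35 °C to match UV melts. The data were Cy3 fluorescence of library hairpins, with annealed Cy3 and quencher oligos, on a sequenced MiSeq flow cell in 50 mM Na-HEPES pH 8.0, 25 mM NaCl, imaged in 2.5 °C steps up to 60 °C and normalised to pre-quench Cy3 and control constructs.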

[2] = melting temperature; fluorescence melt of hairpins on a sequencing array, two-state fit, raised by 9.35 °C to match UV melts; details: sodium 0.088 M
Summary of the method: as §1

Sequence | folding enthalpy [1] [kcal/mol] | Tm [2] [°C]
GCTGGGCGAAAGCCTAGC (((.(((....))).))) | -31.5 | 66.2
GCTGGGCGAAAGCGCCGC ((.(.((....)).).)) | -18.2 | 47.4
GCTGGGCGAAAGCGTAGC (((..((....))..))) | -22.5 | 52.1
GCTGGGGGAAACCTCAGC ((((.((....)).)))) | -44.8 | 54.6
GCTGGGGGAAACCTCGGC ((.(.((....)).).)) | -28.9 | 44.4
GCTGTAGAAATACAGC ((((((....)))))) | -34.7 | 56.9
GCTGTAGGAAACCACAGC (((((.(....).))))) | -36.3 | 47.5
GCTGTCCCGAAAGGGAGC (((..(((....)))))) | -11 | 41.5
GCTGTCGAAAGACCAGC ((((((....))).))) | -20.8 | 51.3
GCTGTCGAAAGACCCAGC ((((((....)))..))) | -15.9 | 34.8
GCTGTCGAAAGACCGAGC ((((((....)))..))) | -21 | 37
GCTGTCGAAAGACCTAGC ((((((....)))..))) | -15.7 | 36.5
GCTGTCGAAAGACGGAGC ((((((....)))..))) | -18.1 | 42.9
GCTGTCGAAAGACTAGC ((((((....))).))) | -24.4 | 50.3
GCTGTCGAAAGACTTAGC ((((((....)))..))) | -19.9 | 43
GCTGTCGCGAAAGCGAGC (((..(((....)))))) | -8.75 | 41.8
GCTGTCGGAAACAACAGC (((((.(....).))))) | -26.9 | 46
GCTGTGCCGAAAGGCAGC (((..(((....)))))) | -10.3 | 48.7
GCTGTGCGAAAGCAAAGC (((.(((....))).))) | -42.2 | 55.7
GCTGTGCGAAAGCAATGC ((..(((....)))..)) | -19.1 | 42.8
GCTGTGCGAAAGCACCGC ((.((((....)))).)) | -17.9 | 58.7
GCTGTGCGAAAGCATGGC ((..(((....)))..)) | -22.4 | 59.5
GCTGTGCGAAAGCGAAGC (((..((....))..))) | -17.9 | 52.6

Sequence | folding enthalpy [1] [kcal/mol] | Tm [2] [°C]
GCTGTGCGAAAGCGGAGC (((..((....))..))) | -22 | 54.9
GCTGTGCGAAAGCTAAGC (((..((....))..))) | -21.4 | 53.1
GCTGTGGAAACACAGC ((((((....)))))) | -37.4 | 68.7
GCTGTGGGAAACCATAGC (((.(((....))).))) | -22.3 | 50
GCTGTGGGAAACCGCAGC ((((.((....)).)))) | -44.6 | 60.7
GCTGTGGGAAACCGTAGC (((..((....))..))) | -18.5 | 34.4
GCTGTGGGAAACTGCAGC ((((..(....)..)))) | -20.3 | 48.1
GCTGTTCGAAAGAATAGC (((.(((....))).))) | -44.9 | 53.2
GCTGTTGGAAACAATGGC ((..(((....)))..)) | -27.4 | 39.9
GCTTAACGAAAGTTGAGC (((.(((....))).))) | -38.9 | 52.4
GCTTAACGAAAGTTTAGC (((.(((....))).))) | -30.5 | 46.4
GCTTAAGGAAACTTGAGC (((.(((....))).))) | -31.5 | 38.9
GCTTACCGAAAGGTCAGC (((.(((....))).))) | -27.8 | 50.3
GCTTACCGAAAGGTGAGC (((.(((....))).))) | -40.5 | 58.6
GCTTACGAAAGTACCAGC ((((((....)))..))) | -13.2 | 27.9
GCTTACGAAAGTATAGC ((((((....))).))) | -23.4 | 44.6
GCTTACGAAAGTATGAGC ((((((....)))..))) | -20.5 | 34.7
GCTTACGGAAACGCAAGC ((((.((....)).)))) | -44.1 | 46
GCTTAGCGAAAGCAACGC ((.(.((....)).).)) | -7.36 | 30.5
GCTTAGCGAAAGCCACGC ((.(.((....)).).)) | -8.56 | 22.5
GCTTAGCGAAAGCCATGC ((.(.((....)).).)) | -11.2 | 29.6
GCTTAGCGAAAGCCTAGC (((..((....))..))) | -15.6 | 37.8
GCTTAGCGAAAGCGACGC ((.(.((....)).).)) | -18.2 | 53.2

Sequence | folding enthalpy [1] [kcal/mol] | Tm [2] [°C]
GCTTAGCGAAAGCTCGGC ((..(((....)))..)) | -17.7 | 36.7
GCTTAGGGAAACCTAGGC ((.((((....)))).)) | -34.1 | 44.4
GCTTAGGGAAACTTAAGC (((((.(....).))))) | -30 | 37.9
GCTTATGCGAAAGCAAGC (((..(((....)))))) | -16.6 | 42.4
GCTTCAACGAAAGTTAGC (((..(((....)))))) | -18.7 | 30.9
GCTTCACGAAAGTGGAGC (((.(((....))).))) | -43.7 | 58.3
GCTTCAGGAAACTGAGGC ((.((((....)))).)) | -37.3 | 47.7
GCTTCAGGAAACTGGAGC (((.(((....))).))) | -38.5 | 49.9
GCTTCCGAAAGGAGCAGC ((((((....)))..))) | -15.2 | 41.7
GCTTCCGCGAAAGCGAGC (((..(((....)))))) | -11 | 35.5
GCTTCCGGAAACGGGAGC (((.(((....))).))) | -40.1 | 59.5
GCTTCGAAAGAAGC (((((....))))) | -26.6 | 66.8
GCTTCGCGAAAGCAACGC ((.(.((....)).).)) | -10 | 29.2
GCTTCGCGAAAGCGCCGC ((..(((....)))..)) | -12.2 | 44.7
GCTTCGCGAAAGCGCGGC ((..(((....)))..)) | -18.8 | 39.6
GCTTCGCGAAAGCGGCGC ((..(((....)))..)) | -15.6 | 51.9
GCTTCGCGAAAGCTCAGC (((..((....))..))) | -13.4 | 44.5
GCTTCGGAAACGAAGC ((((((....)))))) | -36.3 | 67.8
GCTTCGGGAAACTGAGGC ((.((.(....).)).)) | -28.8 | 36.5
GCTTCTACGAAAGTAAGC (((..(((....)))))) | -14 | 33.1
GCTTCTCGAAAGAGAGC (((.(((....)))))) | -22 | 49.4
GCTTCTGGAAACAGGAGC (((.(((....))).))) | -37.5 | 50.5
GCTTGACCGAAAGGTAGC (((..(((....)))))) | -21.4 | 38.7

Sequence | folding enthalpy [1] [kcal/mol] | Tm [2] [°C]
GCTTGACGAAAGTCTAGC (((.(((....))).))) | -35.2 | 55.2
GCTTGAGGAAACTTGAGC (((..((....))..))) | -16.7 | 33.8
GCTTGCGAAAGCAATAGC ((((((....)))..))) | -15.3 | 47.1
GCTTGGCGAAAGCAGAGC (((..((....))..))) | -18.2 | 54
GCTTGGCGAAAGCCAGGC ((.((((....)))).)) | -23.5 | 66.4
GCTTGGCGAAAGCCCAGC (((.(((....))).))) | -36.6 | 51.2
GCTTGGCGAAAGCCGGGC ((..(((....)))..)) | -20.6 | 59.2
GCTTGGCGAAAGCCTAGC (((.(((....))).))) | -41.9 | 57.6
GCTTGGCGAAAGCGAAGC ((((.((....)).)))) | -18.6 | 60.4
GCTTGGCGAAAGCGACGC ((.(.((....)).).)) | -13.2 | 45.5
GCTTGGCGAAAGCGAGGC ((.(.((....)).).)) | -15.3 | 43.3
GCTTGGCGAAAGCGATGC ((.(.((....)).).)) | -14.3 | 45
GCTTGGCGAAAGCGGAGC (((..((....))..))) | -16.8 | 48.6
GCTTGGCGAAAGCTAGGC ((.(.((....)).).)) | -17 | 44.6
GCTTGGCGAAAGCTCAGC (((..((....))..))) | -15.2 | 41.1
GCTTGGGGAAACCCAAAC (.(((((....))))).) | -14.5 | 39.3
GCTTGTGAAAACAAGC ((((((....)))))) | -34.3 | 63.5
GCTTGTGGAAACACAAGC (((((((....))))))) | -39.9 | 63.9
GCTTGTGGAAACGTAAGC ((((..(....)..)))) | -17.7 | 36.6
GCTTGTTCGAAAGAAAGC (((..(((....)))))) | -16.2 | 26.5
GCTTTAGAAATAAAGC ((((((....)))))) | -31.4 | 45.1
GCTTTAGGAAACCAAAGC (((((.(....).))))) | -28.3 | 35.4
